From ChEMBL document CHEMBL1159324, “Bioactive isomalabaricane triterpenes from the marine sponge Rhabdastrella globostellata” (J Nat Prod, 2002)
pIC50: −log10 of the molar value.

Columns and labels:
Assay type in all cases: functional, cell-based
Conditions in all cases: HCT-116, 48 h
HCT-116 [1] = assay: Cytotoxicity against P53+ wild type human HCT116 cells after 48 hrs by MTS assay
How it was run: (§1)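 HCT116 colon tumour lines (wild type and isogenic p53- or p21-deficient, p21 disrupted by homologous recombination) grown in McCoy's 5A with 10% FBS, penicillin/streptomycin, L-glutamine and sodium pyruvate at 37 °C, 5% CO2. Seeded per well at 3000 (p53+, p53-), 4000 (p21+) or 6000 (p21-) cells. After 24 h, medium was replaced. Cells were exposed to varying concentrations for 48 h, and MTS bioreduction was read at 490 nm.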

HCT-116 [2] = assay: Cytotoxicity against P53 deficient human HCT116 cells after 48 hrs by MTS assay; how it was run: as §1
HCT-116 [3] = assay: Cytotoxicity against P21+ wild type human HCT116 cells after 48 hrs by MTS assay; how it was run: as §1
HCT-116 [4] = assay: Cytotoxicity against P21 deficient human HCT116 cells after 48 hrs by MTS assay; how it was run: as §1

SMILES	pIC50 (HCT-116 [1])	pIC50 (HCT-116 [2])	pIC50 (HCT-116 [3])	pIC50 (HCT-116 [4])
CC(/C=C/C=C(C)/C=C/C=C(\C)C(=O)O)=C1/C(=O)C[C@H]2[C@@]3(C)CCC(=O)C(C)(C)[C@@H]3CC[C@]12C [STELLETIN E]	< 5.27	< 5.27	5.34	7.41
CC(/C=C/C=C(\C)c1ccc(C)c(=O)o1)=C1/C(=O)C[C@H]2[C@@]3(C)CCC(=O)C(C)(C)[C@@H]3CC[C@]12C [STELLETTIN B]	5.14	5.08	6.19	7.37
CC(=O)O[C@H]1CC[C@@]2(C)[C@@H](CC[C@]3(C)\C(=C(C)/C=C/C=C(\C)c4ccc(C)c(=O)o4)C(=O)C[C@@H]23)C1(C)C [STELLETTIN C]	–	–	5.61	6.52
CC(=O)O[C@H]1CC[C@@]2(C)[C@@H](CC[C@]3(C)\C(=C(C)/C=C/C=C(C)/C=C/C=C(\C)C(=O)O)C(=O)C[C@@H]23)C1(C)C	–	–	< 5.31	5.40
C\C(=C/C=C/C(C)=C1/C(=O)C[C@H]2[C@@]3(C)CCC(=O)C(C)(C)[C@@H]3CC[C@]12C)c1ccc(C)c(=O)o1 [STELLETIN A]	–	–	5.35	6.59
CC(=O)O[C@H]1CC[C@@]2(C)[C@@H](CC[C@]3(C)/C(=C(C)/C=C/C=C(C)/C=C/C=C(\C)C(=O)O)C(=O)C[C@@H]23)C1(C)C	–	–	< 5.31	5.41
CC(/C=C/C=C(\C)C(=O)O)=C\C=C\C(C)=C1\C(=O)C[C@H]2[C@@]3(C)CCC(=O)C(C)(C)[C@@H]3CC[C@]12C [RHABDASTRELLIC ACID A]	–	–	< 5.27	5.46
CC(=O)O[C@H]1CC[C@@]2(C)[C@@H](CC[C@]3(C)/C(=C(C)/C=C/C=C(\C)c4ccc(C)c(=O)o4)C(=O)C[C@@H]23)C1(C)C [STELLETTIN D]	–	–	6.37	6.51
